From ChEMBL document CHEMBL4422614 (Eur J Med Chem, 2019)
Calls of active or inactive are those of the source. No cut-off for these calls is given here.

How the values were obtained:
[1] = target: 3',5'-cyclic-AMP phosphodiesterase 4D (Homo sapiens, UniProt Q08499); test: Inhibition of human PDE4D2 (86 to 413 residues) catalytic domain using [3H]-cAMP as substrate after 15 mins by liquid scintillation counting method
[2] = Antioxidant activity assessed as trolox equivalent of AAPH-induced radical scavenging activity at 10 to 20 uM preincubated for 10 mins followed by AAPH addition measured every minute for 120 mins by ORAC fluorescein assay; type: functional
Outline: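 ORAC values are expressed as trolox equivalents, mean ± SD of three independent experiments.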

[3] = Metal chelating activity of the compound assessed as formation of cupric-compound complex at 50 uM after 30 mins by UV-vis spectrophotometric analysis
Outline: (§1)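 UV-vis absorption spectra of compound (50 µM) were recorded in HEPES buffer alone and with 50 µM CuSO4, ZnCl2, FeSO4 or FeCl3, and spectral changes were assessed.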

[4] = Metal chelating activity of the compound assessed as formation of zinc-compound complex at 50 uM after 30 mins by UV-vis spectrophotometric analysis; outline: as §1
[5] = Metal chelating activity of the compound assessed as formation of ferric-compound complex at 50 uM after 30 mins by UV-vis spectrophotometric analysis; outline: as §1
[6] = Metal chelating activity of the compound assessed as formation of ferrous-compound complex at 50 uM after 30 mins by UV-vis spectrophotometric analysis; outline: as §1
SH-SY5Y [7] = test: Cytotoxicity against human SH-SY5Y cells assessed as effect on cell viability at 10 uM after 24 hrs by MTT assay; type: cell-based
Outline: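 SH-SY5Y viability was measured by MTT after exposure to compounds at 10 µM. Results are percent of vehicle control from three independent experiments.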

SH-SY5Y [8] = test: Antioxidant activity in human SH-SY5Y cells assessed as inhibition of t-BuOOH-induced intracellular oxidative stress by measuring ROS level preincubated for 24 hrs followed by t-BuOOH addition and measured after 30 mins by DCFH-DA dye-based fluorescence assay; type: functional, cell-based
[9] = Metal chelating activity assessed as inhibition of Cu(II)/ascorbate-induced ROS production by measuring […] level at 10 uM by fluorescence assay
Outline: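 A Cu-ascorbate redox system in PBS (pH 7.4) at 37 °C, with Cu(II) 5 µM, ascorbate 150 µM and coumarin-3-carboxylic acid 50 µM as the hydroxyl radical trap. Compound was pre-incubated 10 min before ascorbate was added. Fluorescence of 7-hydroxy-CCA (ex 395, em 450 nm) was read every 30 s for 15 min.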

[10] = Acute Toxicity in C57BL/6 mouse assessed as mouse mortality up to 2000 mg/kg, ig measured over 14 days; type: organism-based; conditions: in vivo, po, 336 h
Outline: (§2)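 Mice given a single intragastric dose of test compound at various dosages, then observed for 14 days for death and abnormal behaviour. On day 14, animals were sacrificed and heart, liver, lungs and kidneys examined.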

[11] = Acute Toxicity in C57BL/6 mouse assessed as abnormal behavior up to 2000 mg/kg, ig measured over 14 days; type: organism-based; conditions: in vivo, po, 336 h; outline: as §2
[12] = Acute Toxicity in C57BL/6 mouse up to 2000 mg/kg, ig measured every 14 days; type: organism-based; conditions: in vivo, po, 336 h; outline: as §2
[13] = Hepatotoxicity in C57BL/6 mouse assessed as abnormal changes up to 2000 mg/kg, ig after 14 days by microscopic analysis; type: toxicity, organism-based; conditions: in vivo, po, 336 h; outline: as §2
[14] = Hepatotoxicity in C57BL/6 mouse assessed as tissue damage up to 2000 mg/kg, ig after 14 days by microscopic analysis; type: toxicity, organism-based; conditions: in vivo, po, 336 h; outline: as §2
[15] = Cardiotoxicity in C57BL/6 mouse assessed as abnormal changes up to 2000 mg/kg, ig after 14 days by microscopic analysis; type: toxicity, organism-based; conditions: in vivo, po, 336 h; outline: as §2
[16] = Cardiotoxicity in C57BL/6 mouse assessed as tissue damage up to 2000 mg/kg, ig after 14 days by microscopic analysis; type: toxicity, organism-based; conditions: in vivo, po, 336 h; outline: as §2
[17] = Nephrotoxicity in C57BL/6 mouse assessed as abnormal changes up to 2000 mg/kg, ig after 14 days by microscopic analysis; type: toxicity, organism-based; conditions: in vivo, po, 336 h; outline: as §2
[18] = Nephrotoxicity in C57BL/6 mouse assessed as tissue damage up to 2000 mg/kg, ig after 14 days by microscopic analysis; type: toxicity, organism-based; conditions: in vivo, po, 336 h; outline: as §2
[19] = Acute Toxicity in C57BL/6 mouse lung assessed as abnormal changes up to 2000 mg/kg, ig after 14 days by microscopic analysis; type: organism-based; conditions: in vivo, po, 336 h; outline: as §2
[20] = Acute Toxicity in C57BL/6 mouse lung assessed as tissue damage up to 2000 mg/kg, ig after 14 days by microscopic analysis; type: organism-based; conditions: in vivo, po, 336 h; outline: as §2
Mus musculus [21] = test: Cognition enhancement activity in amyloid beta (25 to 35 residues) induced C57BL/6J mouse model of Alzheimer's disease assessed as decrease in escape latancy at 30 mg/kg/day, ig administered for 26 consecutive days by Morris water maze test; type: functional, organism-based
Outline: (§3)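 Mice were randomized into 7 groups. All except sham got an ICV injection of Aβ25-35 (3 nmol); sham got the same volume of saline ICV. Dosing was intragastric daily for 26 days, with 0.5% CMC-Na as vehicle for sham and model. Body weight, diarrhea and emesis-like behavior were monitored.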

[22] = Toxicity in amyloid beta (25 to 35 residues) induced C57BL/6J mouse model of Alzheimer's disease assessed as loss of body weight at 30 mg/kg/day, ig administered for 26 consecutive days; type: organism-based; conditions: in vivo, po; outline: as §3
[23] = Toxicity in amyloid beta (25 to 35 residues) induced C57BL/6J mouse model of Alzheimer's disease assessed as diarrhea at 30 mg/kg/day, ig administered for 26 consecutive days; type: organism-based; conditions: in vivo, po; outline: as §3
[24] = Toxicity in amyloid beta (25 to 35 residues) induced C57BL/6J mouse model of Alzheimer's disease assessed as emesis at 30 mg/kg/day, ig administered for 26 consecutive days; type: organism-based; conditions: in vivo, po; outline: as §3
Mus musculus [25] = test: Cognition enhancement activity in amyloid beta (25 to 35 residues) induced C57BL/6J mouse model of Alzheimer's disease assessed as swimming speed at 30 mg/kg/day, ig administered for 26 consecutive days by Morris water maze test (reference value: 15.6 +/- 2.4 cm/sec); type: functional; outline: as §3
Mus musculus [26] = test: Cognition enhancement activity in amyloid beta (25 to 35 residues) induced C57BL/6J mouse model of Alzheimer's disease assessed as increase in number of virtual platform crossing at 30 mg/kg/day, ig administered for 26 consecutive days by Morris water maze test; type: functional, organism-based; outline: as §3
Mus musculus [27] = test: Cognition enhancement activity in amyloid beta (25 to 35 residues) induced C57BL/6J mouse model of Alzheimer's disease assessed as swimming path length in virtual platform at 30 mg/kg/day, ig administered for 26 consecutive days by Morris water maze test (10.2 +/- 3.2 cm); type: functional; outline: as §3
Mus musculus [28] = test: Cognition enhancement activity in amyloid beta (25 to 35 residues) induced C57BL/6J mouse model of Alzheimer's disease assessed as swimming time in effective region at 30 mg/kg/day, ig administered for 26 consecutive days by Morris water maze test (4.3 +/- 1.3 sec); type: functional; outline: as §3
Mus musculus [29] = test: Neuroprotection in C57BL/6J mouse model of amyloid beta (25 to 35 residues) induced Alzheimer's disease assessed as reduction in ratio of apoptotic neuron in CA1 hippocampus region at 30 mg/kg/day, ig administered for 26 consecutive days by hematoxylin and eosin staining-based light microscopic analysis (reference value: 40.6 +/- 12.5%); type: ADME, organism-based; parameters: scale not given: the % may be the effect or the level left; conditions: in vivo, po
Outline: (§4)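 Hippocampal CA1, CA3 and DG neurons were stained with H&E after the Aβ25-35 ICV model and 26-day intragastric dosing. Denatured cell index = denatured cells/total cells, n = 5. Values are mean ± SD, two-way ANOVA versus model.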

Mus musculus [30] = test: Neuroprotection in amyloid beta (25 to 35 residues) induced C57BL/6J mouse model of Alzheimer's disease assessed as reduction in ratio of apoptotic neuron in CA3 hippocampus region at 30 mg/kg/day, ig administered for 26 consecutive days by hematoxylin and eosin staining-based light microscopic analysis (reference value: 80.2 +/- 8.6%); type: ADME, organism-based; parameters: scale not given: the % may be the effect or the level left; conditions: in vivo, po; outline: as §4
Mus musculus [31] = test: Neuroprotection in amyloid beta (25 to 35 residues) induced C57BL/6J mouse model of Alzheimer's disease assessed as reduction in ratio of apoptotic neuron in DG hippocampus region at 30 mg/kg/day, ig administered for 26 consecutive days by hematoxylin and eosin staining-based light microscopic analysis (reference value: 55.8 +/- 7.2%); type: ADME, organism-based; parameters: scale not given: the % may be the effect or the level left; conditions: in vivo, po; outline: as §4
[32] = Drug metabolism in Sprague-Dawley rat liver microsomes assessed as metabolic rate up to 180 mins in presence of NADPH by UV-based LC-MS/MS analysis; type: ADME, Microsome; conditions: 3 h
[33] = Metal chelating activity assessed as inhibition of Cu(II)-induced amyloid beta (1 to 42 residues) aggregation at 25 uM after 24 hrs by TEM assay
Outline: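 Samples were prepared as for the ThT assay. 10 µL aliquots were applied to carbon-coated copper grids for 2 min, then stained with 3% phosphotungstic acid for 2 min and imaged by transmission electron microscopy.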

in vitro [34] = conditions: PAMPA
in vitro [35] = conditions: Sprague-Dawley, rat, liver microsomes

Sequence of 3',5'-cyclic-AMP phosphodiesterase 4D (Q08499 whole entry, the tested form may be a part): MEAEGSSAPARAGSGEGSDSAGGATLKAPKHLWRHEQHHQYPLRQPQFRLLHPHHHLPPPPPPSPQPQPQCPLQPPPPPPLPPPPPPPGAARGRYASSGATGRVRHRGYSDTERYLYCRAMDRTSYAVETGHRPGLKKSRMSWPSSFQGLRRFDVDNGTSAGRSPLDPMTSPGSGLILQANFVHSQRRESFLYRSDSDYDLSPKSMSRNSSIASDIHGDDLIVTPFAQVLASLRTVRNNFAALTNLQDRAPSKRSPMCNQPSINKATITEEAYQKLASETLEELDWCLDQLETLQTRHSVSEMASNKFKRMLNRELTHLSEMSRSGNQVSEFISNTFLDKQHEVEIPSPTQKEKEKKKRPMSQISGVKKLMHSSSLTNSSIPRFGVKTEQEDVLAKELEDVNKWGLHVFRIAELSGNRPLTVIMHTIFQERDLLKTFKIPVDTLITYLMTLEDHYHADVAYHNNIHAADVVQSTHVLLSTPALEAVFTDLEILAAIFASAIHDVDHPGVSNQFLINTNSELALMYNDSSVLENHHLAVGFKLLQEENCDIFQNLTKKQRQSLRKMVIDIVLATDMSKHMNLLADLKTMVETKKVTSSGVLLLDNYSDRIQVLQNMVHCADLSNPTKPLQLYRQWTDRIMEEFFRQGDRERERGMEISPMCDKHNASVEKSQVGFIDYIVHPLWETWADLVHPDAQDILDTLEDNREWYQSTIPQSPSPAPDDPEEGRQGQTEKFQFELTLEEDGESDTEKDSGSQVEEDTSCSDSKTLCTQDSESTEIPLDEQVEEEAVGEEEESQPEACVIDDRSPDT

Cl.O=C(Nc1ccc(O)c2ncccc12)c1ccc(OC(F)F)c(OCC2CC2)c1
IC50 [1]: 399 nM | Activity [2]: 0.6 equiv | Activity [3]: Active | Activity [4]: Active | Activity [5]: Active | Activity [6]: Active | Activity (SH-SY5Y [7]): Non-Toxic | Activity (SH-SY5Y [8]): Dose-dependent effect | Activity [9]: Active | Activity [10]: Non-Toxic | Activity [11]: Non-Toxic | Activity [12]: Non-Toxic | Activity [13]: Non-Toxic | Activity [14]: Non-Toxic | Activity [15]: Non-Toxic | Activity [16]: Non-Toxic | Activity [17]: Non-Toxic | Activity [18]: Non-Toxic | Activity [19]: Non-Toxic | Activity [20]: Non-Toxic | Activity (Mus musculus [21]): Active | Activity [22]: Non-Toxic | Activity [23]: Non-Toxic | Activity [24]: Non-Toxic | Activity (Mus musculus [25]): 15 cm/s | Activity (Mus musculus [26]): Active | Activity (Mus musculus [27]): 19 cm | Time (Mus musculus [28]): 6.8 s | Activity (Mus musculus [29]): 12.5% | Activity (Mus musculus [30]): 7.9% | Activity (Mus musculus [31]): 18.7% | K [32]: 0.00767 min⁻¹ | Activity [33]: Active | Papp at 10 h, 100 ug/ml (in vitro [34]): 12.9 ×10⁻⁶ cm/s | half-life (in vitro [35]): 90.3 min
